The values that follow come from ChEMBL document CHEMBL3045116, “Synthesis and biological evaluation of 2-(5-substituted-1-((diethylamino)methyl)-2-oxoindolin-3-ylidene)-N-substituted-hydrazinecarbothioamides” (Med Chem Res, 2013).

For data set [1], the system named is Vesicular stomatitis virus. As to the kind of experiment: Antiviral activity against Vesicular stomatitis virus infected human HEL cells assessed as reduction of virus-induced cytopathic effect after 3 days by colorimetric formazan-based MTS assay. Format: functional, organism-based. The settings on record: 72 h. In outline: (§1)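 Confluent cell monolayers were infected with 100 CCID50 of virus, and serial dilutions of compound were added at the time of infection.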
In general terms: Cytopathic effects are the visible damage that an infection or toxin causes in cultured cells.

Data set [2] relates to Human alphaherpesvirus 1. Put plainly: Antiviral activity against Human herpesvirus 1 strain KOS infected human HEL cells assessed as reduction of virus-induced cytopathic effect after 3 days by colorimetric formazan-based MTS assay. Format: functional, organism-based. The note with it: Human alphaherpesvirus 1, KOS, 72 h. In outline: as §1
A short description of data set [3]: Cytotoxicity against Homo sapiens (human) HEL cells assessed as change in cellular morphology. Format: cell-based.
Data set [4] concerns Human alphaherpesvirus 1. As to the kind of experiment: Antiviral activity against acyclovir-resistant thymidine kinase negative Human herpesvirus 1 strain KOS infected human HEL cells assessed as reduction of virus-induced cytopathic effect after 3 days by colorimetric formazan-based MTS assay. The data set is classed as functional, organism-based. The settings on record: Human alphaherpesvirus 1, KOS, 72 h. The essentials:
as §1

A further data set relates to Human alphaherpesvirus 2. As to the kind of experiment: Antiviral activity against Human herpesvirus 2 strain G infected human HEL cells assessed as reduction of virus-induced cytopathic effect after 3 days by colorimetric formazan-based MTS assay. The data set is classed as functional, organism-based. The settings on record: Human alphaherpesvirus 2, strain G, 72 h. In outline:
as §1

Data set [5] in a line: Cytotoxicity against Chlorocebus aethiops (African green monkey) Vero cells assessed as change in cellular morphology. The data set is classed as cell-based. The note with it: chlorocebus sabaeus.
A further data set concerns L1210. As to the kind of experiment: Cytotoxicity against Mus musculus (mouse) L1210 cells assessed as growth inhibition after 48 hr by coulter counter analysis. Format: functional, cell-based. The settings on record: L1210, 48 h. In outline: (§2)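 Cells in growth medium were allowed to proliferate with variable compound amounts at 37 °C in a humidified CO2 atmosphere. Incubation ran 48 h for L1210, 72 h for CEM and 96 h for HeLa. Cells were then counted with a Coulter counter.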

A further data set relates to Influenza A virus H3N2. Put plainly: Antiviral activity against Influenza A virus H3N2 infected MDCK cells assessed as reduction of virus-induced cytopathic effect after 3 days by colorimetric formazan-based MTS assay. The settings on record: 72 h. The data set is classed as functional, organism-based. The essentials:
as §1

In a further data set the test system is Klebsiella pneumoniae. As to the kind of experiment: Antibacterial activity against Klebsiella pneumoniae assessed as growth inhibition at 50 ug/ml by cup-plate method (reference value: 8 to 10 mm). The data set is classed as functional. The note with it: read-out: DIZ.
The subject of data set [6] is Mammalian orthoreovirus 1. Put plainly: Antiviral activity against Mammalian orthoreovirus 1 infected African green monkey Vero cells assessed as reduction of virus-induced cytopathic effect after 3 days by colorimetric formazan-based MTS assay. The note with it: Mammalian orthoreovirus 1, Vero, 72 h. The data set is classed as functional, organism-based. The essentials:
(§3)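 Cells grown to confluency in 96-well plates ([…], Vero for lines 9–10) were infected with 100 CCID50 of virus, and serial compound dilutions were added at infection. Plates were incubated at 37 °C for 3 days, until complete CPE appeared in untreated virus controls.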

Data set [7] can be described thus: Inhibition of beta lactamase assessed as time for decolorization of iodine (reference value: 79.5 secs).
The subject of the next data set is Human respirovirus 3. Put plainly: Antiviral activity against Human parainfluenza virus 3 infected African green monkey Vero cells assessed as reduction of virus-induced cytopathic effect after 3 days by colorimetric formazan-based MTS assay. The note with it: Human respirovirus 3, Vero, 72 h. Format: functional, organism-based. The essentials: as §3
Data set [8] is described as follows: Inhibition of beta lactamase assessed as increase in time taken for iodine decolorization relative to control. On the set-up: concentration or dose not given beside the values. The settings on record: concentration not given here.
Another data set relates to Aspergillus niger. Put plainly: Antifungal activity against Aspergillus niger assessed as growth inhibition at 50 ug/ml by cup-plate method (reference value: 8 to 10 mm). The data set is classed as functional. The settings on record: read-out: DIZ.
Data set [9] relates to Vesicular stomatitis virus. As to the kind of experiment: Antiviral activity against Vesicular stomatitis virus infected human HeLa cells assessed as reduction of virus-induced cytopathic effect after 3 days by colorimetric formazan-based MTS assay. The note with it: 72 h. Format: functional, organism-based. In outline: as §1
The nature of data set [10]: (§4) Cytotoxicity against Homo sapiens (human) HeLa cells assessed as change in cellular morphology. The data set is classed as cell-based. The note with it: HeLa cells. In outline: (§5)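 Uninfected cells were exposed to compound in parallel with the antiviral cultures. The read-out is the minimum cytotoxic concentration that causes a microscopically detectable alteration of normal cell morphology.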

In a further data set the test system is HeLa. The description is as §4. The data set is classed as cell-based. The note with it: hela. The essentials: as §5
A further data set concerns Vaccinia virus. Put plainly: Antiviral activity against Vaccinia virus infected human HEL cells assessed as reduction of virus-induced cytopathic effect after 3 days by colorimetric formazan-based MTS assay. Format: functional, organism-based. The note with it: Orthopoxvirus vaccinia, 72 h. In outline: as §1
In data set [11] the test system is Coxsackievirus B4. As to the kind of experiment: Antiviral activity against Human coxsackievirus B4 infected human HeLa cells assessed as reduction of virus-induced cytopathic effect after 3 days by colorimetric formazan-based MTS assay. The data set is classed as functional, organism-based. The note with it: Enterovirus B, 72 h. In outline:
as §1

Data set [12] concerns Coxsackievirus B4. Put plainly: Antiviral activity against Human coxsackievirus B4 infected African green monkey Vero cells assessed as reduction of virus-induced cytopathic effect after 3 days by colorimetric formazan-based MTS assay. The data set is classed as functional, organism-based. The settings on record: Enterovirus B, 72 h. The essentials: as §1
The next data set relates to Influenza A virus. As to the kind of experiment: Antiviral activity against Unidentified Influenza A virus (H1N1) infected MDCK cells assessed as reduction of virus-induced cytopathic effect after 3 days by colorimetric formazan-based MTS assay. Format: functional, organism-based. The note with it: 72 h. In outline: as §1
In the next data set the test system is Candida albicans. Put plainly: Antifungal activity against Candida albicans assessed as growth inhibition at 50 ug/ml by cup-plate method (reference value: 8 to 10 mm). The data set is classed as functional. The settings on record: read-out: DIZ.
Data set [13] can be described thus: Cytotoxicity against Felis catus (cat) CRFK cells assessed as change in cellular morphology. The data set is classed as cell-based. The note with it: crfk. The essentials: as §5
The subject of a further data set is CCRF-CEM. Put plainly: Cytotoxicity against Homo sapiens (human) CEM cells assessed as growth inhibition after 72 hr by coulter counter analysis. Format: functional, cell-based. The essentials: as §2
The next data set deals with Proteus vulgaris. As to the kind of experiment: Antibacterial activity against Proteus vulgaris assessed as growth inhibition at 50 ug/ml by cup-plate method (reference value: 8 to 10 mm). The data set is classed as functional. The note with it: read-out: DIZ.
The subject of another data set is Bacillus subtilis. Put plainly: Antibacterial activity against Bacillus subtilis assessed as growth inhibition at 50 ug/ml by cup-plate method (reference value: 8 to 10 mm). The data set is classed as functional. The settings on record: read-out: DIZ.
The test system of another data set is Salmonella typhi. As to the kind of experiment: Antibacterial activity against Salmonella enterica subsp. enterica serovar Typhi assessed as growth inhibition at 50 ug/ml by cup-plate method (reference value: 8 to 10 mm). The data set is classed as functional. The settings on record: read-out: DIZ.
Data set [14] can be described thus: (§6) Cytotoxicity against MDCK cells assessed as change in cellular morphology. Format: cell-based, Canis lupus familiaris. The settings on record: dog, MDCK cells. In outline: as §5
The subject of the next data set is MDCK. The data set is described as §6. Format: cell-based, Canis lupus familiaris. The settings on record: dog, mdck. The essentials: as §5
The next data set deals with Influenza B virus. As to the kind of experiment: Antiviral activity against Influenza B virus infected in MDCK cells assessed as reduction of virus-induced cytopathic effect after 3 days by colorimetric formazan-based MTS assay. Format: functional, organism-based. The settings on record: 72 h. In outline: as §1
In another data set the test system is Punta Toro virus. As to the kind of experiment: Antiviral activity against Punta Toro virus infected in African green monkey Vero cells assessed as reduction of virus-induced cytopathic effect after 3 days by colorimetric formazan-based MTS assay. The data set is classed as functional, organism-based. The settings on record: 72 h. The essentials:
as §1

Data set [15] has as its system Feline infectious peritonitis virus. Put plainly: Antiviral activity against Feline Infectious peritonitis virus infected cat CRFK cells assessed as reduction of virus-induced cytopathic effect after 3 days by colorimetric formazan-based MTS assay. Format: functional, organism-based. The settings on record: Alphacoronavirus 1, CRFK, 72 h. The essentials: as §1
The test system of another data set is Felid alphaherpesvirus 1. As to the kind of experiment: Antiviral activity against Felid herpesvirus 1 infected cat CRFK cells assessed as reduction of virus-induced cytopathic effect after 3 days by colorimetric formazan-based MTS assay. Format: functional, organism-based. The note with it: Felid alphaherpesvirus 1, CRFK, 72 h. The essentials: as §3
The test system of data set [16] is Respiratory syncytial virus. Put plainly: Antiviral activity against Respiratory syncytial virus infected human HeLa cells assessed as reduction of virus-induced cytopathic effect after 3 days by colorimetric formazan-based MTS assay. Format: functional, organism-based. The settings on record: 72 h. The essentials: as §1
In the next data set the test system is Staphylococcus aureus. Put plainly: Antibacterial activity against Staphylococcus aureus assessed as growth inhibition at 50 ug/ml by cup-plate method (reference value: 8 to 10 mm). Format: functional. The note with it: read-out: DIZ.
The next data set has as its system Escherichia coli. As to the kind of experiment: Antibacterial activity against Escherichia coli assessed as growth inhibition at 50 ug/ml by cup-plate method (reference value: 8 to 10 mm). The data set is classed as functional. The note with it: read-out: DIZ.
A further data set deals with Respirovirus muris. As to the kind of experiment: Antiviral activity against Sendai virus infected African green monkey Vero cells assessed as reduction of virus-induced cytopathic effect after 3 days by colorimetric formazan-based MTS assay. The note with it: 72 h. Format: functional, organism-based.

Molecules are shown by their SMILES.

Take `Nc1ccn(C[C@@H](CO)OCP(=O)(O)O)c(=O)n1` [CIDOFOVIR]: the EC50 (in general, the concentration at which the effect is half-maximal) was > 250 µM in data set [1], 5 µM in the data set with Human alphaherpesvirus 1 [2], 6 µM with Human alphaherpesvirus 1 [4] and 1.5 µM with Human alphaherpesvirus 2. Besides, in data set [3], the MCC is > 250 µM.

As to `CCN(CC)CN1C(=O)/C(=N/NC(=S)Nc2ccc(OC)cc2)c2ccccc21`, the EC50 in [1] was > 20 µM; with Influenza A virus H3N2, > 0.8 µM; in data set [6], > 0.8 µM; with Human respirovirus 3, > 0.8 µM; in [9], > 4 µM; in the data set on Vaccinia virus it was > 20 µM. In addition, the EC50 with Coxsackievirus B4 [11] is > 4 µM; in the data set on Coxsackievirus B4 [12], > 0.8 µM; with Influenza A virus, > 0.8 µM; with Human alphaherpesvirus 1 [2], > 20 µM; in the data set with Influenza B virus, > 0.8 µM; in the data set on Punta Toro virus, > 0.8 µM. The EC50 in data set [15] was > 0.8 µM; with Felid alphaherpesvirus 1, > 0.8 µM; in data set [16] it was > 4 µM; in the data set with Human alphaherpesvirus 1 [4], > 20 µM; in the data set on Respirovirus muris, > 0.8 µM; with Human alphaherpesvirus 2, > 20 µM. Moreover, the MCC is 4 µM in data set [5], ≥ 4 µM in data set [10], 100 µM in data set [3] and 4 µM in data set [14]. In addition, the IC50 – broadly, the midpoint of a concentration-inhibition curve – in the data set on L1210 was determined as 2.4 µM; with CCRF-CEM, 1.9 µM. Also, the zone of inhibition at 50 µg/mL with Klebsiella pneumoniae turned out to be 11 mm; in the data set on Aspergillus niger it was 11 mm; with Candida albicans, 11 mm; in the data set with Proteus vulgaris, 21 mm; in the data set with Bacillus subtilis, 11 mm; with Salmonella typhi, 21 mm. For the same compound, the zone of inhibition at 50 µg/mL with Staphylococcus aureus and in the data set with Escherichia coli was 11 mm each time. Also, in data set [7], the TIME was found to be 0.0343 h. Further, the inhibition – broadly, the drop in the measured response relative to a control, in per cent – in data set [8] amounted to 35.7%. For the same compound, the CC50 (commonly the concentration giving 50% cytotoxicity) is > 100 µM in the data set with HeLa, 3.5 µM in data set [13] and 9.2 µM in the data set with MDCK.

On to `OC(Cn1cncn1)(Cn1cncn1)c1ccc(F)cc1F` [FLUCONAZOLE], for which the zone of inhibition at 50 µg/mL in the data set with Aspergillus niger and in the data set on Candida albicans was 31 mm in each case.

As for `CC(N)C12CC3CC(CC(C3)C1)C2` (stereo not given) [RIMANTADINE], the results for the EC50 with Influenza A virus H3N2, with Influenza A virus and in the data set on Influenza B virus were 0.08 µM, 24.2 µM and > 100 µM, respectively. In addition, in [14], the MCC was found to be 500 µM. Also, the cytotoxic concentration (CC50) with MDCK came out at 259 µM.

Consider `Nc1ncnc2c1ncn2C[C@H](O)CO` [(S)-DHPA], for which the MCC in [5] and in [10] was > 250 µM each time. The EC50 (in data set [9]; with Coxsackievirus B4 [11]; in the data set on Coxsackievirus B4 [12]; in the data set on Punta Toro virus; in data set [16]; in the data set with Respirovirus muris) was > 250 µM throughout. Further, the half-maximal cytotoxic concentration (CC50) with HeLa is > 250 µM.

For the compound `N[C@@H](Cc1ccc(N(CCCl)CCCl)cc1)C(=O)O`, the IC50 in the data set on L1210 is 3.2 µM; in the data set with CCRF-CEM, 2.2 µM.
